MrgX1 allo act = positive allosteric modulators of MrgX1, primary screen, HEK293 cells, Fluo-4 calcium flux; FDSS; hits give high values; B-score at 10 µM; 310,000 tested, 0.63% active; AID 588675, 2011;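 active = plate-corrected calcium response at least 3 library SD above typical, normal starting fluorescence, not activating the receptor alone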;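 note: compound read alongside a low EC10 to EC30 dose of BAM8-22 agonist; peak minus trough fluorescence over baseline measured at the second addition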
Target sequence (Q96LB2 whole entry, looked up): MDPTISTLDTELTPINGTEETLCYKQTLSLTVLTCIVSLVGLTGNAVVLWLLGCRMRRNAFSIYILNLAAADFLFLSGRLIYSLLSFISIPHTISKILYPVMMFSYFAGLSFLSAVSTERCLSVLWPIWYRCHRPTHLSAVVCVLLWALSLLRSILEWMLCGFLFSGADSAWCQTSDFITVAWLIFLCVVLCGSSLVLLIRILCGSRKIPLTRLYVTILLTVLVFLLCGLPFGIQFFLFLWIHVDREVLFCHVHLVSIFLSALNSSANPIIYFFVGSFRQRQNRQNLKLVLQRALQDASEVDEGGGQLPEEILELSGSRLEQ
MrgX1 antagonist = antagonists of human MrgX1 receptor, primary screen, HEK293 cells, Fluo-4 calcium flux; Mas-related G-protein coupled receptor member X1 (Homo sapiens), Q96LB2; BAM8-22 antagonism; hits give low values; B-score at 10 µM; 310,000 tested, 1.3% active; AID 588676, 2011;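 active = calcium-response B-score plate-corrected more than 3 library SD below zero, starting fluorescence within 5 deviations, no agonist response on first addition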;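 note: peak minus trough fluorescence over baseline after final BAM8-22 challenge near maximal dose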
MrgX1 ag = agonists of human MrgX1 receptor, primary screen, HEK293 cells, Fluo-4 calcium flux. Fluo-4 calcium fluorescence, agonist mode; hits give high values. 310,000 tested, 0.44% active. AID 588627, 2011. B-score at 10 µM. Mas-related G-protein coupled receptor member X1 (Homo sapiens), Q96LB2;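 active = calcium response B-score plate-corrected fluorescence ratio at least 3 library SD, with starting fluorescence B-score inside 5 SD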
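Test system: HEK293 cells stably expressing human MrgX1 receptor; amount: 15,000 cells per well; doses: compound delivered in addition one of three; times: overnight plating before 1 h dye loading; detection: Fluo-4 NW calcium-flux fluorescence, kinetic read; read-out basis: B-scored fluorescence response ratio; controls: positive and negative controls per plate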
RGS4 block = RGS4 inhibitors, primary screen, cell-based, HEK293 M3R inducible RGS4, calcium flux | Regulator of G-protein signaling 4 (Homo sapiens), P49798 | Fluo-4 calcium flux; hits give high values; triggered by carbachol at its EC20 | B-score at 10 µM | 310,000 tested, 0.45% active | AID 463165, 2010;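 active = B-score, a plate-corrected calcium signal, over three deviations above library mean, with baseline fluorescence within five deviations of library mean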;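 note: RGS4 expression induced by doxycycline in cells with stable M3 receptor; B-score is computed from the integrated fluorescence ratio over baseline after carbachol; higher B-score means a larger calcium signal and so more RGS4 inhibition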
Target sequence (P49798 whole entry, looked up): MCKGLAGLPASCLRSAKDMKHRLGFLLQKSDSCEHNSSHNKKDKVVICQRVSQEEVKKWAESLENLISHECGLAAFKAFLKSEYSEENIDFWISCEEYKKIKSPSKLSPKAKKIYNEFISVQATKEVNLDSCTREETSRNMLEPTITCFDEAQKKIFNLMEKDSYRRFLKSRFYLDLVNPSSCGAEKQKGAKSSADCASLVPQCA
RGS4 act = RGS4 potentiators or activators, primary screen, cell-based, HEK293 M3R inducible RGS4, calcium flux; carbachol calcium flux Fluo4; hits give low values; B-score at 10 µM; 310,000 tested, 0.92% active; AID 463111, 2010;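 active = B-score of the integrated calcium signal more than 4 SD below the library mean, with starting fluorescence not abnormally high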;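 note: negative B-score means reduced calcium response which marks RGS4 activation or potentiation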
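Material: M3R-expressing HEK293 line, RGS4 induced by doxycycline | Schedule: Overnight RGS4 induction, 30 min dye load 37 °C, 20 min compound RT | Measured by: Fluo4 fluorescence kinetic imaging of calcium | Read-out: Integrated calcium ratio converted to B score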
RGS4 inh valid = enhanced carbachol calcium response, M3R/RGS4 cells, RGS4 inhibitor project, cell-based, validation screen, HEK293 M3R/RGS4, calcium flux; shares compounds with RGS4 block; carbachol calcium Fluo-4 fluorescence; carbachol added at its EC20; 0 = buffer wells, 100 = carbachol control; calcium response, % at 10 µM; 1,700 tested, 65% active; AID 492999, 2010;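 active = duplicate-averaged calcium response above the buffer-only control mean plus 5 SD of those controls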;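 note: integrated fluorescence ratio F max minus min over baseline F0; higher response in RGS4-induced cells means RGS4 inhibition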
RGS4 uninduced = carbachol calcium response in non-induced M3R cells, confirmation, counter-screen for RGS4 inhibitor project, cell-based, HEK293 M3R; shares compounds with RGS4 block; activity (percent), % at 10 µM; 1,900 tested, 20% active; carbachol calcium Fluo-4; submaximal (EC20) carbachol stimulus; buffer wells 0%, carbachol control wells 100%; call rule not given here;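 note: RGS4 induction absent so cells express M3R without RGS4; higher means more calcium signal and flags a non-specific hit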
RGS4 inh ctr2 = second counter-screen for RGS4 inhibitors: non-induced cells without carbachol; 1,900 tested, 22% active; HEK293 M3R/RGS4 non-induced, Fluo-4 calcium, no carbachol; normalised: buffer wells 0%, carbachol wells 100%; shares compounds with RGS4 block; calcium response (agonist-mode artifact), % at 10 µM;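 active = duplicate-averaged calcium rise in uninduced cells above buffer wells' mean plus 5 SD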
* = called active by the depositor; i = inactive; nt = not tested or not shown. A selection: hits, their analogues and other compounds. The true share with any hit is near 3.5%.

SMILES	MrgX1 allo act	MrgX1 antagonist	MrgX1 ag	RGS4 block	RGS4 act	RGS4 inh valid	RGS4 uninduced	RGS4 inh ctr2
CCNC(=O)c1ccccc1SCc1ccccc1	i	i	i	i	i	nt	nt	nt
CSCc1ccc(C(=O)NCc2ccccc2)cc1	i	i	i	i	i	nt	nt	nt
CCOC(=O)[C@@H]1[C@H]2COc3cc(OC)ccc3[C@@H]2N2C(=O)N(c3ccc(Cl)cc3)C(=O)[C@@]12C	i	i	i	i	i	i	i	i
COc1cccc(NC(=S)NC(=O)/C=C/c2ccc(F)cc2)c1	i	i	i	i	i	nt	nt	nt
Cc1noc(NS(=O)(=O)c2ccc(N/C=C\C(=O)c3cccc4ccccc34)cc2)c1C	i	i	i	5.92*	i	i	i	i
Cc1sc2ncnc(N3CCOCC3)c2c1C	i	i	i	i	i	nt	nt	nt
COc1ccc(C)cc1NC(=O)C(=O)NCc1ccncc1	i	i	i	i	i	i	i	i
Cc1ccc(/C=C(\NC(=O)c2ccc(C)cc2)c2nc(=S)[nH][nH]2)cc1	i	i	i	10.6*	i	35.0%*	43.5%*	i
COC(=O)/C=C/CSC1=N/C(=C/c2ccc(-n3cncn3)cc2)C(=O)N1	i	i	i	i	i	nt	nt	nt
CC(=O)c1sc(-c2ccc(Cl)cc2)cc1N	i	i	i	i	i	nt	nt	nt
CC(C)N(C(=O)COC(=O)c1cccc(N(C)C)c1)c1ccccc1	i	i	i	i	i	nt	nt	nt
CCOC(=O)C1CCN(C(c2cc3c(C)ccc(C)c3[nH]c2=O)c2nnnn2C2CCCCC2)CC1 (stereo not drawn)	i	i	i	i	i	i	i	i
Cc1ccc(Nc2nc(N)nc(CN3CCN(Cc4ccc5c(c4)OCO5)CC3)n2)cc1	i	i	i	i	i	i	i	i
CCCCCCC(=O)NC(Nc1ccc(S(N)(=O)=O)cc1)C(Cl)(Cl)Cl (stereo not drawn)	i	i	i	i	i	nt	nt	nt
CCN(Cc1ccncc1)Cc1c(O)ccc2cc(Br)ccc12	nt	nt	nt	4.76*	i	i	i	i
Cc1ccc(C(=O)CCC(=O)Nc2cccc(C(F)(F)F)c2)cc1	i	i	i	i	i	nt	nt	nt
CCN(CC)c1ccc(NC(=O)COc2ccc(C#N)cc2)cc1S(=O)(=O)Nc1ccc(OC)cc1	i	i	i	i	i	nt	nt	nt
O=C/C=C/c1c(-c2ccccc2)cc2oc3ccccc3cc1-2	i	i	35*	24.2*	i	15.5%*	i	i
COc1ccccc1NC(=O)CSc1nc(N)c(C#N)cc1C#N	i	i	i	i	i	nt	nt	nt
COc1ccc(CNC(=O)C2CCN(C(=O)Cc3ccccc3)CC2)cc1	i	i	i	i	i	nt	nt	nt
Oc1ccc(C[C@@H]2CNC(=S)N2CCCCC2CCCCC2)cc1	i	i	i	5.34*	i	18.0%*	i	i
NC(=O)c1oc2ccccc2c1NC(=O)C1CC(=O)N(c2ccccc2)C1 (stereo not drawn)	i	i	i	i	i	nt	nt	nt
Cc1noc(NS(=O)(=O)c2ccc(N/C=C\C(=O)c3ccc(Br)cc3)cc2)c1C	i	i	i	6.7*	i	14.0%*	i	i
CCOCCCNC1=C(Cl)C(=O)c2ccccc2C1=O	i	i	i	5.55*	i	30.0%*	i	i

High-throughput results deposited in PubChem BioAssay by Johns Hopkins Ion Channel Center.
